How the values were obtained:
Homo sapiens [1] = species on record: Homo sapiens; test: In vitro inhibition of platelet aggregation induced by […] (PRP incubated for 5 minutes at 37 degree C) at 10e-5 M; No significance; type: functional
Homo sapiens [2] = species on record: Homo sapiens; test: No significance in vitro inhibition of platelet aggregation induced by ADP-II (PRP incubated for 60 minutes at 37 degree C) at 10e-5 M;No significance; type: functional
Method in brief: (§1)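 Human venous blood anticoagulated with 3.8% sodium citrate (1:9). PRP from centrifugation at 800 rpm for 10 min at room temperature. Count adjusted with PPP to […]. Compound in saline with 10% ethylene glycol is added to PRP and incubated at 37 °C before the agonist. Agonists: ADP 2×10^-5 M, AA 0.6 mM, PGH2 2.8 μM, adrenaline 0.6 μM. Born absorbance aggregometry; n = 5.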

Rattus norvegicus [3] = test: Antihypertensive activity in spontaneously hypertensive rats (SHR) measured by percentage fall in cardiac rhythm (CR) at 5 mg/kg administered intraperitoneally at 5 h;No significance; type: functional, organism-based; parameters: dose 5 mg/kg; conditions: Heart
Method in brief: (§2)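 Conscious SHR (Okamoto strain), 8 weeks old, male and female, 300–350 g, systolic BP ≥190 mmHg, CR 400–650 beats/min. Given ip or po at 2.5 mL/kg in normal saline or saline with 0.2% (carboxymethyl)cellulose and 1.0% Tween 80. Tail AP and CR recorded by mechanical transduction at 1, 3, 5 and 24 h, five animals per dose. Effect expressed as % fall versus control.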

Homo sapiens [4] = species on record: Homo sapiens; test: In vitro inhibition of platelet aggregation induced by AA (PRP incubated for 60 minutes at 37 degree C) at 10e-5 M; No significance; type: functional; method in brief: as §1
Homo sapiens [5] = species on record: Homo sapiens; test: In vitro inhibition of platelet aggregation induced by ADP-II (PRP incubated for 5 minutes at 37 degree C) at 10e-5 M; No significance; type: functional; method in brief: as §1
Rattus norvegicus [6] = test: Antihypertensive activity in spontaneously hypertensive rats (SHR) measured by percentage fall in cardiac rhythm (CR) at 25 mg/kg administered perorally at 24 h;No significance; type: functional, organism-based; parameters: dose 25 mg/kg; conditions: Heart; method in brief: as §2
Rattus norvegicus [7] = test: Antihypertensive activity in spontaneously hypertensive rats (SHR) measured by percentage fall in cardiac rhythm (CR) at 25 mg/kg administered perorally at 5 h;No significance; type: functional, organism-based; parameters: dose 25 mg/kg; conditions: Heart; method in brief: as §2
Rattus norvegicus [8] = test: Antihypertensive activity in spontaneously hypertensive rats (SHR) measured by percentage fall in cardiac rhythm (CR) at 5 mg/kg administered intraperitoneally at 24 h;No significance; type: functional, organism-based; parameters: dose 5 mg/kg; conditions: Heart; method in brief: as §2
Rattus norvegicus [9] = test: Antihypertensive activity in spontaneously hypertensive rats (SHR) measured by percentage fall in arterial pressure (AP) at 1 mg/kg administered intraperitoneally at 3 h;No significance; type: functional, organism-based; parameters: dose 1 mg/kg; conditions: Artery
Method in brief: (§3)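 Unanesthetized Okamoto-strain SHR, male and female, 8 weeks old, 300–350 g, systolic pressure ≥190 mmHg, heart rate 400–650 beats/min; five animals per dose. Given ip at 2.5 mL/kg, dissolved or suspended in normal saline or saline with 0.2% (carboxymethyl)cellulose and 1.0% Tween 80. Tail AP and CR recorded by mechanical transduction at set times; reported as percentage fall from control.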

Rattus norvegicus [10] = test: Antihypertensive activity in spontaneously hypertensive rats (SHR) measured by percentage fall in arterial pressure (AP) at 1 mg/kg administered intraperitoneally at 5 h;No significance; type: functional, organism-based; parameters: dose 1 mg/kg; conditions: Artery; method in brief: as §3
Rattus norvegicus [11] = test: Antihypertensive activity in spontaneously hypertensive rats (SHR) measured by percentage fall in arterial pressure (AP) at 25 mg/kg administered intraperitoneally at 24 h; No significance; type: functional, organism-based; parameters: dose 25 mg/kg; conditions: Artery; method in brief: as §3
Rattus norvegicus [12] = test: Antihypertensive activity in spontaneously hypertensive rats (SHR) measured by percentage fall in arterial pressure (AP) at 1 mg/kg administered intraperitoneally at 24 h;No significance; type: functional, organism-based; parameters: dose 1 mg/kg; conditions: Artery; method in brief: as §3
Rattus norvegicus [13] = test: Antihypertensive activity in spontaneously hypertensive rats (SHR) measured by percentage fall in arterial pressure (AP) at 25 mg/kg administered perorally at 24 h;No significance; type: functional, organism-based; parameters: dose 25 mg/kg; conditions: Artery
Method in brief: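 Oral dosing at 2.5 mL/kg to unanesthetized male and female Okamoto-strain SHR (8 weeks old, 300–350 g, systolic pressure ≥190 mmHg, heart rate 400–650 beats/min), five per dose. Vehicle was normal saline or saline with 0.2% (carboxymethyl)cellulose and 1.0% Tween 80. AP measured on the tail by mechanical transduction at set times; expressed as percentage fall from control.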

Rattus norvegicus [14] = test: Antihypertensive activity in spontaneously hypertensive rats (SHR) measured by percentage fall in arterial pressure (AP) at 1 mg/kg administered intraperitoneally at 1 h;No significance; type: functional, organism-based; parameters: dose 1 mg/kg; conditions: Artery; method in brief: as §3
Rattus norvegicus [15] = test: Percent fall in systolic blood pressure, directly measured on carotid (iv on the jugular vein) of spontaneously after 180 minutes; No significance; type: functional, organism-based; conditions: Artery
Method in brief: (§4)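 Anesthetized (sodium pentobarbital, 70 mg/kg) male and female Okamoto SHR, 8 weeks old, 300–350 g. Given iv into the jugular vein in normal saline. Arterial pressure and cardiac rhythm are recorded directly from the carotid by polygraph at set times after dosing. Each is expressed as percent change from the pre-dose control value.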

Rattus norvegicus [16] = test: Percent fall in systolic blood pressure, directly measured on carotid (iv on the jugular vein) of spontaneously hypertensive rats at 1 mg/kg after 240 minutes; No significance; type: functional, organism-based; parameters: dose 1 mg/kg; conditions: Artery; method in brief: as §4
Cavia porcellus [17] = test: Effect on thromboxane synthetase activity on ex vivo platelet aggregation induced by PGE-2 at 100 mg/kg expressed as percent increase; type: functional
Method in brief: (§5)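 Fasted male or female guinea pigs (250–300 g, five per group) dosed orally in normal saline or saline with 0.2% (carboxymethyl)cellulose/1.0% Tween 80; controls given vehicle. Under ether, cardiac blood collected into 3.8% citrate. PRP adjusted to […] and aggregation induced by ADP (second wave) or AA, read by absorbance aggregometry. PGE2 and TXB2 measured by RIA.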

Cavia porcellus [18] = test: Effect on thromboxane synthetase activity on ex vivo platelet aggregation induced by TXB2 at 100 mg/kg expressed as percent increase; type: functional; method in brief: as §5
[19] = Effect on thromboxane synthetase activity on in vitro platelet aggregation induced by AA at 10e -5 M expressed as percent increase in PGE-2; type: functional, Homo sapiens
Method in brief: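 Human citrated PRP adjusted to 200 000 […], compound at 10^-5 M final in saline/10% ethylene glycol, incubated at 37 °C. Aggregation induced with arachidonic acid 0.6 mM and read by Born absorbance aggregometry. PGE2 and TXB2 in the aggregated samples measured by radioimmunoassay. n = 5.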

Cavia porcellus [20] = test: Ex vivo inhibition of platelet aggregation induced by AA at 100 mg/kg; type: functional; method in brief: as §5
Cavia porcellus [21] = test: Ex vivo inhibition of platelet aggregation induced by ADP-II at 100 mg/kg; type: functional; method in brief: as §5
Rattus norvegicus [22] = test: Antihypertensive activity in spontaneously hypertensive rats (SHR) measured by percentage fall in cardiac rhythm (CR) at 50 mg/kg administered intraperitoneally at 24 h; type: functional, Heart; conditions: route intraperitoneal; method in brief: as §2
Rattus norvegicus [23] = test: Antihypertensive activity in spontaneously hypertensive rats (SHR) measured by percentage fall in cardiac rhythm (CR) at 50 mg/kg administered intraperitoneally at 3 h; type: functional, Heart; conditions: route intraperitoneal; method in brief: as §2
Rattus norvegicus [24] = test: Antihypertensive activity in spontaneously hypertensive rats (SHR) measured by percentage fall in cardiac rhythm (CR) at 50 mg/kg administered intraperitoneally at 5 h; type: functional, Heart; conditions: route intraperitoneal; method in brief: as §2
Homo sapiens [25] = species on record: Homo sapiens; test: In vitro inhibition of platelet aggregation induced by AA (PRP incubated for 60 minutes at 37 degree C) at 5e-6 M;No significance; type: functional; method in brief: as §1
Homo sapiens [26] = species on record: Homo sapiens; test: In vitro inhibition of platelet aggregation induced by ADP-II (PRP incubated for 5 minutes at 37 degree C) at 10e-5 M; type: functional; method in brief: as §1
Homo sapiens [27] = species on record: Homo sapiens; test: In vitro inhibition of platelet aggregation induced by ADP-II (PRP incubated for 5 minutes at 37 degree C) at 10e-6 M; type: functional; method in brief: as §1
Homo sapiens [28] = species on record: Homo sapiens; test: In vitro inhibition of platelet aggregation induced by ADP-II (PRP incubated for 60 minutes at 37 degree C) at 10e-5 M; type: functional; conditions: 1 h; method in brief: as §1
Homo sapiens [29] = species on record: Homo sapiens; test: In vitro inhibition of platelet aggregation induced by ADP-II (PRP incubated for 60 minutes at 37 degree C) at 5e-6 M; type: functional; method in brief: as §1
Homo sapiens [30] = species on record: Homo sapiens; test: In vitro inhibition of platelet aggregation induced by DD (PRP incubated for 5 minutes at 37 degree C) at 10e-5 M; type: functional; method in brief: as §1
Homo sapiens [31] = species on record: Homo sapiens; test: In vitro inhibition of platelet aggregation induced by PGH-2 (PRP incubated for 60 minutes at 37 degree C) at 10e-5 M; type: functional; conditions: 1 h; method in brief: as §1
Rattus norvegicus [32] = test: Antihypertensive activity in spontaneously hypertensive rats (SHR) measured by percentage fall in arterial pressure (AP) at 50 mg/kg administered intraperitoneally at 24 h; type: functional, Artery; conditions: route intraperitoneal; method in brief: as §3
Rattus norvegicus [33] = test: Antihypertensive activity in spontaneously hypertensive rats (SHR) measured by percentage fall in arterial pressure (AP) at 50 mg/kg administered intraperitoneally at 3 h; type: functional, Artery; conditions: route intraperitoneal; method in brief: as §3
Rattus norvegicus [34] = test: Antihypertensive activity in spontaneously hypertensive rats (SHR) measured by percentage fall in arterial pressure (AP) at 50 mg/kg administered intraperitoneally at 5 h; type: functional, Artery; conditions: route intraperitoneal; method in brief: as §3
Homo sapiens [35] = species on record: Homo sapiens; test: Inhibition of platelet aggregation induced by AA (PRP incubated for 60 minutes at 37 degree C) at 10e-5 M; type: functional; conditions: 1 h; method in brief: as §1
[36] = molecular target: T1, Thromboxane-A synthase (Homo sapiens) (UniProt P24557); test: Effect on thromboxane synthetase activity on in vitro platelet aggregation induced by AA at 10e -5 M expressed as percent inhibition of TXB2
T1 sequence (whole entry): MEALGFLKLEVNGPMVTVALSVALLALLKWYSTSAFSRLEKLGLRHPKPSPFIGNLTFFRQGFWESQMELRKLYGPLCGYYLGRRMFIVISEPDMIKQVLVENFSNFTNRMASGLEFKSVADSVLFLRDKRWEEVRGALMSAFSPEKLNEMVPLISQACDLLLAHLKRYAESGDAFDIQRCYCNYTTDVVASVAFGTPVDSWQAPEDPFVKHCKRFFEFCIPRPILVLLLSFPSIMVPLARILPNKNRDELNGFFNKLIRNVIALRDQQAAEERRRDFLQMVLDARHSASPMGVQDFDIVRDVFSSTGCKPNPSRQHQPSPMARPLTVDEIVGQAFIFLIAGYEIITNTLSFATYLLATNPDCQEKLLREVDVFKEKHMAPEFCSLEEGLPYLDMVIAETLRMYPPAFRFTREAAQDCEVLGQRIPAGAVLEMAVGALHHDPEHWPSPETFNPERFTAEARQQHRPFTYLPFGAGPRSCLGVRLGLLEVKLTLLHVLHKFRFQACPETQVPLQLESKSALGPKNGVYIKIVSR

Compound: NNc1[nH]ncc2c3cc(OCc4ccccc4)ccc3nc1-2
- inhibition (Homo sapiens [1]): No significant values
- inhibition (Homo sapiens [2]): No significant values
- Decrease in CR (Rattus norvegicus [3]): No significant values
- inhibition (Homo sapiens [4]): No significant values
- inhibition (Homo sapiens [5]): No significant values
- Decrease in CR (Rattus norvegicus [6]): No significant values
- Decrease in CR (Rattus norvegicus [7]): No significant values
- Decrease in CR (Rattus norvegicus [8]): No significant values
- Decrease in AP (Rattus norvegicus [9]): No significant values
- Decrease in AP (Rattus norvegicus [10]): No significant values
- Decrease in AP (Rattus norvegicus [11]): No significant values
- Decrease in AP (Rattus norvegicus [12]): No significant values

Compound: NNc1[nH]ncc2c3cc(O)ccc3nc1-2
- Decrease in AP (Rattus norvegicus [13]): No significant values
- Decrease in AP (Rattus norvegicus [14]): No significant values
- Decrease in CR (Rattus norvegicus [6]): No significant values
- Decrease in blood pressure (Rattus norvegicus [15]): No significant values
- Decrease in blood pressure (Rattus norvegicus [16]): No significant values
- Decrease in AP (Rattus norvegicus [10]): No significant values

Compound: Oc1[nH]ncc2c3cc(OCc4ccccc4)ccc3nc1-2
- Increase (Cavia porcellus [17]): 30%
- inhibition in vivo at 100 mg/kg (Cavia porcellus [18]): 50%
- Increase [19]: 270%
- inhibition in vivo at 100 mg/kg (Cavia porcellus [20]): 100%
- inhibition in vivo at 100 mg/kg (Cavia porcellus [21]): 100%
- Decrease in CR (Rattus norvegicus [22]): 9%
- Decrease in CR (Rattus norvegicus [23]): 10%
- Decrease in CR (Rattus norvegicus [24]): 15%
- inhibition (Homo sapiens [25]): No significant values
- inhibition at 10 µM (Homo sapiens [26]): 60%
- inhibition at 1 µM (Homo sapiens [27]): 40%
- inhibition at 10 µM (Homo sapiens [28]): 100%
- Inhibition (Homo sapiens [29]): 80%
- inhibition at 10 µM (Homo sapiens [30]): 100%
- inhibition at 10 µM (Homo sapiens [31]): 100%
- Decrease in AP (Rattus norvegicus [32]): 7%
- Decrease in AP (Rattus norvegicus [33]): 12%
- Decrease in AP (Rattus norvegicus [34]): 13%
- inhibition at 10 µM (Homo sapiens [35]): 100%
- Inhibition % [36]: 50%

From ChEMBL document CHEMBL1123757, “Selective thromboxane synthetase inhibitors and antihypertensive agents. New derivatives of 4-hydrazino-5H-pyridazino[4,5-b]indole, 4-hydrazinopyridazino[4,5-a]indole, and related compounds” (J Med Chem, 1987)
